The subject of one data set is Candida tropicalis. Nature of the data set: Antifungal activity against Candida tropicalis ATCC 750 after 24 hrs by broth microdilution method. The data set is classed as functional. A digest of the protocol: (§1)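 Broth microdilution in microplates with a serial dilution series of compounds. Amphotericin B served as the fungicidal control and fluconazole as the fungistatic control. Yeast plates were incubated at 37 °C for 24 h.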
On the technique in general: Broth dilution looks for growth in wells or tubes with falling amounts of substance.

The test system of a further data set is Cryptococcus neoformans. Nature of the data set: Antifungal activity against Cryptococcus neoformans ATCC 90012 after 24 hrs by broth microdilution method. The class given is functional. To be noted: for MIC: read-out: MIC100. A digest of the protocol:
as §1

For another data set, the system named is Nannizzia gypsea. In words: Antifungal activity against Microsporum gypseum after 48 hrs by broth microdilution method. The class given is functional. In outline:
(§2)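 Broth microdilution against filamentous fungi with serially diluted compounds. Amphotericin B (fungicidal) and fluconazole (fungistatic) were run as controls. Plates were incubated at 30 °C for 48 h.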

Another data set deals with Candida parapsilosis. Nature of the data set: Antifungal activity against Candida parapsilosis ATCC 69548 after 24 hrs by broth microdilution method. The data set is classed as functional. A digest of the protocol: as §1
Another data set deals with Trichophyton tonsurans. In words: Antifungal activity against Trichophyton tonsurans after 48 hrs by broth microdilution method. The data set is classed as functional. To be noted: for MIC: read-out: MIC100. In outline: as §2
Another data set has as its system Nakaseomyces glabratus. In words: Antifungal activity against Candida glabrata ATCC 90030 after 24 hrs by broth microdilution method. The data set is classed as functional. In outline:
as §1

For a further data set, the system named is Pichia kudriavzevii. Nature of the data set: Antifungal activity against Candida krusei ATCC 6258 after 24 hrs by broth microdilution method. The class given is functional. In outline:
as §1

The subject of the next data set is Candida albicans. In words: Antifungal activity against Candida albicans ATCC 09548 after 24 hrs by broth microdilution method. The data set is classed as functional. A digest of the protocol: as §1
For the next data set, the system named is Proteus mirabilis. Nature of the data set: Antimicrobial activity against Proteus mirabilis ATCC 25933 after 24 hrs by broth microdilution method. The class given is functional. In outline: (§3)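 Microplate broth microdilution with a serial dilution series of compounds, using chloramphenicol as the antibacterial control. Bacterial plates were incubated at 35 °C for 24 h.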

The subject of a further data set is Escherichia coli. In words: Antimicrobial activity against Escherichia coli ATCC 25922 after 24 hrs by broth microdilution method. The data set is classed as functional. A digest of the protocol: as §3
The next data set deals with Bacillus cereus. Nature of the data set: Antimicrobial activity against Bacillus cereus ATCC 11778 after 24 hrs by broth microdilution method. The class given is functional. To be noted: for MIC50 / MIC: ATCC 11778, 24 h; for MIC: read-out: MIC100. A digest of the protocol: as §3
A further data set deals with Salmonella typhimurium. In words: Antimicrobial activity against Salmonella typhimurium ATCC 14028 after 24 hrs by broth microdilution method. To be noted: for MIC100: Salmonella enterica subsp. enterica serovar Typhimurium. The class given is functional, Salmonella enterica subsp. enterica serovar Typhimurium. A digest of the protocol: as §3
In a further data set the test system is Staphylococcus aureus. Nature of the data set: Antimicrobial activity against Staphylococcus aureus ATCC 6538 after 24 hrs by broth microdilution method. The class given is functional. In outline: as §3
Another data set deals with Pseudomonas aeruginosa. Nature of the data set: Antimicrobial activity against Pseudomonas aeruginosa ATCC 9027 after 24 hrs by broth microdilution method. The class given is functional. A digest of the protocol: as §3
Data set [1] in a line: Cytotoxicity against human PBMC after 48 hrs by MTT assay. To be noted: PBMC (peripheral blood mononuclear cells). The data set is classed as cell-based. In outline: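 Normal human PBMC from healthy volunteers were isolated by Ficoll-Hypaque density gradient and seeded at 2.4 × 10⁶ cells/mL. Compounds were added at 100 to 0.06 and cells held 48 h at 37 °C, 5% CO₂. MTT was then added for 4 h, formazan dissolved in DMSO and A560 read. Untreated cells were taken as 100% viability. CC50 was obtained by linear regression.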
(In general: Tetrazolium assays rely on reduction of a dye to a coloured formazan, in cell work by metabolically active cells.)

Data set [2] relates to Staphylococcus epidermidis. In words: Antimicrobial activity against Staphylococcus epidermidis ATCC 12228 after 24 hrs by broth microdilution method. The data set is classed as functional. In outline: as §3
[3] abbreviates: Salmonella enterica, ATCC 14028, 24 h.
[4] abbreviates: ATCC 6538, 24 h, read-out: MIC50.
Setting [5] is: ATCC 90012, 24 h, read-out: MIC50.
[6] abbreviates: Salmonella enterica, ATCC 14028, 24 h, read-out: MIC50.

≈ marks a conversion by molar mass, not a printed value. Calls of active or inactive are those of the source. The calls are words filed in the database; no cut-off is given here.

`C[C@@H]1[C@H](O)[C@@H](C)/C=C/C=C/C=C/C=C/C=C/C=C/C=C/[C@H](O[C@@H]2O[C@H](C)[C@@H](O)[C@H](N)[C@@H]2O)C[C@@H]2O[C@](O)(C[C@@H](O)C[C@@H](O)[C@H](O)CC[C@@H](O)C[C@@H](O)CC(=O)O[C@H]1C)C[C@H](O)[C@H]2C(=O)O` [AMPHOTERICIN B]: the MIC50 entry in the data set with Candida tropicalis, in the data set with Cryptococcus neoformans, in the data set with Nannizzia gypsea, with Candida parapsilosis, with Trichophyton tonsurans and in the data set on Nakaseomyces glabratus was “inactive” in each case. Moreover, the MIC50 (as a rule, an inhibitory concentration at the 50% level, which refers to growth in some studies and to a panel of isolates in others) in the data set on Pichia kudriavzevii is “inactive”. The MIC amounted to 1.08 µM (≈ 0.998 µg/mL) in the data set on Candida tropicalis (ATCC 750, 24 h, read-out: MIC100); 1.08 µM (≈ 0.998 µg/mL) with Cryptococcus neoformans (ATCC 90012, 24 h); 0.54 µM (≈ 0.499 µg/mL) with Candida parapsilosis (Lodderomyces parapsilosis, ATCC 69548, 24 h, read-out: MIC100); 540 µM (≈ 499 µg/mL) with Trichophyton tonsurans; 0.54 µM (≈ 0.499 µg/mL) in the data set with Nakaseomyces glabratus (ATCC 90030, 24 h, read-out: MIC100); 1.08 µM (≈ 0.998 µg/mL) in the data set on Pichia kudriavzevii (ATCC 6258, 24 h, read-out: MIC100). Also, the MIC in the data set on Candida albicans (ATCC 09548, 24 h, read-out: MIC100) came out at 0.54 µM (≈ 0.499 µg/mL).

With `O=C(N[C@H](CO)[C@H](O)c1ccc([N+](=O)[O-])cc1)C(Cl)Cl` [CHLORAMPHENICOL], the MIC50 in the data set on Proteus mirabilis (ATCC 25933, 24 h) came to 24.1 µM (≈ 7.79 µg/mL); against Escherichia coli (ATCC 25922, 24 h), 1510 µM (≈ 487 µg/mL); against Bacillus cereus, 4820 µM (≈ 1560 µg/mL); against Salmonella typhimurium (setting [3]), 15.1 µM (≈ 4.88 µg/mL); in the data set on Staphylococcus aureus (setting [4]) it was 6030 µM (≈ 1950 µg/mL); against Pseudomonas aeruginosa (ATCC 9027, 24 h), 48.3 µM (≈ 15.6 µg/mL). Further, the MIC was found to be 48.3 µM (≈ 15.6 µg/mL) in the data set on Proteus mirabilis (ATCC 25933, 24 h, read-out: MIC100); 12.1 µM (≈ 3.9 µg/mL) in the data set with Escherichia coli (ATCC 25922, 24 h, read-out: MIC100); 77.4 µM (≈ 25 µg/mL) in the data set with Bacillus cereus; 6.03 µM (≈ 1.95 µg/mL) in the data set on Salmonella typhimurium (Salmonella enterica, ATCC 14028, 24 h, read-out: MIC100); 12 µM (≈ 3.89 µg/mL) in the data set with Staphylococcus aureus (ATCC 6538, 24 h, read-out: MIC100).

`OC(Cn1cncn1)(Cn1cncn1)c1ccc(F)cc1F` [FLUCONAZOLE]: the MIC50 against Candida tropicalis (ATCC 750, 24 h) was determined as 3260 µM (≈ 998 µg/mL); in the data set on Cryptococcus neoformans (setting [5]) it was 6530 µM (≈ 2000 µg/mL). Moreover, the MIC100 result with Candida parapsilosis, in the data set on Nakaseomyces glabratus, in the data set with Pichia kudriavzevii and in the data set on Candida albicans was “inactive” in each case.

Turning to `CC(C)=CCC[C@]1(C)[C@@H](CC=C(C)C)C[C@@]2(CC=C(C)C)C(=O)C(C(=O)c3ccc(OC(=O)c4ccc(Cl)cc4)c(OC(=O)c4ccc(Cl)cc4)c3)=C(O)[C@]1(CC=C(C)C)C2=O`, the MIC50 entry (in the data set with Candida tropicalis; in the data set on Nannizzia gypsea; with Candida parapsilosis; in the data set on Trichophyton tonsurans; in data set [2]; in the data set on Nakaseomyces glabratus) was “inactive” in each case. Also, the MIC50 result in the data set with Pichia kudriavzevii, in the data set with Pseudomonas aeruginosa and with Candida albicans was “inactive” in each case. For the same molecule, the MIC100 result in the data set on Candida tropicalis, in the data set with Proteus mirabilis, in the data set on Cryptococcus neoformans, in the data set with Nannizzia gypsea, in the data set on Candida parapsilosis and in the data set on Escherichia coli was “inactive” throughout. Besides, the MIC100 result (with Trichophyton tonsurans; in the data set on Salmonella typhimurium; in [2]; in the data set with Nakaseomyces glabratus; with Pichia kudriavzevii; in the data set on Staphylococcus aureus) was “inactive” each time. In addition, the MIC100 result in the data set on Pseudomonas aeruginosa and in the data set with Candida albicans was “inactive” each time. For the same molecule, in data set [1], the cytotoxic concentration (CC50) (as a rule, the concentration at which the toxic effect on the cells reaches its halfway point) at 48 h was > 114 µM. The MIC50 in the data set on Cryptococcus neoformans (ATCC 90012, 24 h) came to 45.5 µM (≈ 40 µg/mL); in the data set with Escherichia coli (ATCC 25922, 24 h), 44 µM (≈ 38.7 µg/mL); against Bacillus cereus it was 354 µM (≈ 312 µg/mL); in the data set with Salmonella typhimurium (setting [6]), 44 µM (≈ 38.7 µg/mL); in the data set on Staphylococcus aureus (setting [4]), 177 µM (≈ 156 µg/mL). In addition, the MIC with Bacillus cereus was found to be 45.5 µM (≈ 40 µg/mL).

With `CC(C)=CCC[C@]1(C)[C@@H](CC=C(C)C)C[C@@]2(CC=C(C)C)C(=O)C(C(=O)c3ccc(OC(=O)c4ccccc4)c(OC(=O)c4ccccc4)c3)=C(O)[C@]1(CC=C(C)C)C2=O`, the MIC50 entry (in the data set with Candida tropicalis; in the data set on Proteus mirabilis; in the data set on Nannizzia gypsea; with Candida parapsilosis; in the data set on Trichophyton tonsurans; in [2]) was “inactive” each time. For the same molecule, the MIC50 entry in the data set on Nakaseomyces glabratus, with Pichia kudriavzevii and in the data set with Candida albicans was “inactive” throughout. Besides, the MIC100 entry in the data set with Candida tropicalis, in the data set with Proteus mirabilis, with Cryptococcus neoformans, in the data set with Nannizzia gypsea, in the data set on Candida parapsilosis and with Escherichia coli was “inactive” in each case. Besides, the MIC100 entry (in the data set with Bacillus cereus; in the data set on Trichophyton tonsurans; with Salmonella typhimurium; in data set [2]; in the data set with Nakaseomyces glabratus; in the data set on Pichia kudriavzevii) was “inactive” each time. In addition, the MIC100 entry with Staphylococcus aureus, in the data set with Pseudomonas aeruginosa and with Candida albicans was “inactive” in each case. Besides, the half-maximal cytotoxic concentration (CC50) at 48 h in data set [1] was > 123 µM. The MIC50 amounted to 49.3 µM (≈ 40 µg/mL) in the data set on Cryptococcus neoformans (ATCC 90012, 24 h); 48 µM (≈ 38.9 µg/mL) in the data set on Escherichia coli (ATCC 25922, 24 h); 49.3 µM (≈ 40 µg/mL) in the data set with Salmonella typhimurium (setting [3]); 1540 µM (≈ 1250 µg/mL) in the data set with Staphylococcus aureus (setting [4]).

Take `CC(C)=CCC[C@]1(C)[C@@H](CC=C(C)C)C[C@@]2(CC=C(C)C)C(=O)C(C(=O)c3ccc(OC(=O)OC(C)(C)C)c(O)c3)=C(O)[C@]1(CC=C(C)C)C2=O`: the MIC50 entry (in the data set on Candida tropicalis; in the data set on Proteus mirabilis; in data set [2]; with Candida albicans) was “inactive” each time. In addition, the MIC100 result (with Candida tropicalis; in the data set with Proteus mirabilis; in the data set with Candida parapsilosis; in the data set on Escherichia coli; in the data set with Salmonella typhimurium; in data set [2]) was “inactive” throughout. The MIC100 result in the data set on Nakaseomyces glabratus, in the data set with Pseudomonas aeruginosa and in the data set with Candida albicans was “inactive” in each case. Moreover, in [1], the cytotoxic concentration (CC50) at 48 h was > 142 µM. Also, the MIC50 in the data set on Cryptococcus neoformans (setting [5]) came out at 555 µM (≈ 390 µg/mL); in the data set with Escherichia coli (ATCC 25922, 24 h), 555 µM (≈ 390 µg/mL); with Bacillus cereus, 1800 µM (≈ 1270 µg/mL); in the data set with Trichophyton tonsurans, 55 µM (≈ 38.7 µg/mL); with Salmonella typhimurium (setting [6]), 57 µM (≈ 40.1 µg/mL); against Nakaseomyces glabratus (ATCC 90030, 24 h), 56.9 µM (≈ 40 µg/mL). Moreover, the MIC50 against Pichia kudriavzevii (ATCC 6258, 24 h) turned out to be 56.9 µM (≈ 40 µg/mL); against Staphylococcus aureus (ATCC 6538, 24 h), 18 µM (≈ 12.7 µg/mL); with Pseudomonas aeruginosa (ATCC 9027, 24 h), 58.2 µM (≈ 40.9 µg/mL). The MIC with Cryptococcus neoformans (ATCC 90012, 24 h) was 1.82 µM (≈ 1.28 µg/mL); in the data set with Nannizzia gypsea (read-out: MIC100), 28.4 µM (≈ 20 µg/mL); with Bacillus cereus, 28.4 µM (≈ 20 µg/mL); in the data set with Trichophyton tonsurans, 1820 µM (≈ 1280 µg/mL).

These data come from ChEMBL document CHEMBL2010801, “Semisynthesis and antimicrobial activity of novel guttiferone-A derivatives” (Bioorg Med Chem, 2012).
